{"source": "ChEMBL document CHEMBL5678802", "about": "“Small-molecule p21-activated kinase inhibitor PF-3758309 is a potent inhibitor of oncogenic signaling and tumor growth” (Proc Natl Acad Sci U S A, 2010)", "key": {"NCI-H1703": {"test_system": "NCI-H1703", "experiment": "Antiproliferative activity against human NCI-H1703 cells assessed as inhibition of cell proliferation incubated for 3 days by CellTiter-Glo Luminescent Cell Viability Assay", "assay_type": "functional, cell-based", "conditions": "NCI-H1703, 72 h", "how_it_was_run": "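Cells of each line were plated in 384-well plates on day 1 and exposed to compound from day 2 for 3 days. On day 5 all medium was aspirated. Viable cell number was read by CellTiter-Glo luminescence, which quantifies cellular ATP.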"}, "[1]": {"biological_target": "Protein kinase C gamma type (Homo sapiens, UniProt P05129)", "experiment": "Inhibition of human PKCgamma assessed as inhibition constant in presence of ATP"}}}
{"smiles": "Cc1nc(Nc2n[nH]c3c2CN(C(=O)N[C@H](CN(C)C)c2ccccc2)C3(C)C)c2sccc2n1", "note": "[PF-03758309]", "values": [{"measurement": "IC50", "setting": "NCI-H1703", "result": 4.4, "unit": "nM"}, {"measurement": "Ki", "setting": "[1]", "result": 43, "unit": "nM"}]}
